Data on three compounds can be found in ChEMBL document CHEMBL1157145, “Cytotoxic activity of proflavine diureas: synthesis, antitumor, evaluation and DNA binding properties of 1',1''-(acridin-3,6-diyl)-3',3''-dialkyldiureas” (Bioorg Med Chem, 2008).

Activity calls are given as the source filed them. No cut-off for these calls is given here.

The subject of assay [1] is DNA. As to the kind of experiment: Binding affinity to calf thymus DNA at 4 uM by fluorescence spectrophotometric titration. Conditions: Bos taurus. It is filed as nucleic-acid assay. The essentials:
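ctDNA sonicated in TE buffer, concentration taken from A260 and given in base pairs. Compound (4 µM) in 0.01 M Tris, pH 7.4, 25 °C titrated with ctDNA (0–55 µM bp) until spectra stopped changing. Excitation 424 nm, slit widths 10 nm; binding constant derived from the change in emission.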

The test system of assay [2] is HeLa. The assay is described as follows: Cytotoxicity against human HeLa cells after 48 hrs by MTT assay. It is filed as functional, cell-based.
In assay [3] the test system is HCT-116. As to the kind of experiment: Cell cycle arrest in human HCT116 cells assessed as accumulation at S phase at 27 uM after 24 hrs. It counts as functional. The essentials: (§1)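 Cells seeded at 8 · 10^5 per 60 mm dish, allowed to settle 24 h (37 °C, 5% CO2), then exposed to the drug for 24 or 48 h. Adherent plus floating cells (5 · 10^5) were fixed in cold 70% ethanol at −20 °C overnight, treated with RNase A (100 µg/mL) and stained with propidium iodide (20 µg/mL) in Vindelov's solution for 30 min at RT. Flow cytometry used 488 nm excitation, FL-2 at 585 ± 21 nm, and histograms were modelled for G0/G1, S and G2/M fractions.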

Assay [4] relates to HeLa. The assay is described as follows: Cell cycle arrest in human HeLa cells assessed as accumulation at G2/M phase at 64 uM after 24 hrs. It counts as functional. The essentials: as §1
Assay [5] concerns HCT-116. As to the kind of experiment: Antiproliferative activity against human HCT116 cells assessed as decrease in total cell population at 27 uM after 48 hrs. It is filed as functional. Details: scale not given: the % may be the effect or the level left. The method, boiled down: (§2)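 Cells seeded (8 · 10^5 per 60 mm dish), allowed to settle 24 h at 37 °C, 5% CO2, then treated with a single concentration for 24 or 48 h. Adherent and floating cells counted by Coulter counter. Total cell number given as % of untreated control; floating cells as % of total cell number.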

Assay [6] relates to HeLa. As to the kind of experiment: Antiproliferative activity against human HeLa cells assessed as decrease in total cell population at 64 uM after 48 hrs. Details: scale not given: the % may be the effect or the level left. It counts as functional. The essentials:
as §2

In assay [7] the test system is HeLa. The assay is described as follows: Induction of apoptosis in human HeLa cells at 64 uM after 48 hrs. It is filed as functional. The method, boiled down:
(§3)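 After 24 or 48 h of drug exposure, all cells were collected, combining trypsinised adherent cells with floating cells from the medium. Cells (1 × 10^6) were fixed in cold 70% ethanol overnight at −20 °C and stained with DAPI (10 µg/mL) for 30 min in the dark at RT. Under fluorescence microscopy, 300 cells per sample were scored, with condensed or fragmented nuclei counted as apoptotic.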

For assay [8], the system named is DNA. The assay is described as follows: Binding affinity to calf thymus DNA at 5.5 uM by absorption titration. The conditions noted are these: Bos taurus. It is filed as nucleic-acid assay. The essentials: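 Compound (5.5 µM) in 0.01 M Tris, pH 7.4, 25 °C. UV–vis spectra recorded over ctDNA 0–35 µM bp in 5 µM steps, corrected for dilution. ctDNA concentration from A260, expressed in base pairs.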

The subject of assay [9] is HCT-116. The assay is described as follows: Cell cycle arrest in human HCT116 cells assessed as accumulation at G0/G1 phase at 27 uM after 48 hrs. It counts as functional. The method, boiled down: (§4)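 Adherent plus floating cells (5 · 10^5) collected 24 or 48 h after treatment, fixed in cold 70% ethanol at −20 °C overnight, washed in PBS. RNase A (100 µg/mL) and propidium iodide (20 µg/mL) in Vindelov's solution, 30 min at RT. Flow cytometry with 488 nm excitation, emission 585 ± 21 nm; % cells per cycle phase from DNA content histograms.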

The subject of assay [10] is HeLa. As to the kind of experiment: Antiproliferative activity against human HeLa cells assessed as increase of floating cells in total cell population at 64 uM after 48 hrs. It counts as functional. The method, boiled down:
as §2

The subject of assay [11] is HeLa. As to the kind of experiment: Cell cycle arrest in human HeLa cells assessed as accumulation at S phase at 64 uM after 48 hrs. It is filed as functional. The method, boiled down:
as §1

Assay [12] deals with HCT-116. As to the kind of experiment: Cytotoxicity against human HCT116 cells after 48 hrs by MTT assay. Conditions: HCT-116, 48 h. It is filed as functional, cell-based. Background: Formazan colour is commonly taken as a measure of viable cells.
Assay [13] deals with DNA. As to the kind of experiment: Binding affinity to calf thymus DNA at 50 uM by circular dichroism spectrophotometric titration. It is filed as nucleic-acid assay. Conditions: Bos taurus. In general terms: Circular dichroism is the unequal absorption of left and right circularly polarised light.
The subject of assay [14] is HeLa. The assay is described as follows: Induction of apoptosis in human HeLa cells at 64 uM after 24 hrs. It counts as functional. The essentials: as §3
Assay [15] concerns HCT-116. As to the kind of experiment: Antiproliferative activity against human HCT116 cells assessed as decrease in total cell population at 27 uM after 24 hrs. It counts as functional. Details: scale not given: the % may be the effect or the level left. The method, boiled down:
as §2

Assay [16] deals with HeLa. As to the kind of experiment: Antiproliferative activity against human HeLa cells assessed as decrease in total cell population at 64 uM after 24 hrs. It is filed as functional. More on the design: scale not given: the % may be the effect or the level left. The method, boiled down: as §2
Assay [17] deals with HeLa. The assay is described as follows: Cell cycle arrest in human HeLa cells assessed as accumulation at G0/G1 phase at 64 uM after 48 hrs. It is filed as functional. The method, boiled down:
as §1

The test system of assay [18] is HeLa. The assay is described as follows: Cytotoxicity against human HeLa cells after 72 hrs by MTT assay. It is filed as functional, cell-based.
Assay [19] relates to HCT-116. As to the kind of experiment: Cytotoxicity against human HCT116 cells after 72 hrs by MTT assay. It is filed as functional, cell-based. The conditions noted are these: Homo sapiens, HCT-116, 72 h.
Assay [20] has as its system HeLa. As to the kind of experiment: Antiproliferative activity against human HeLa cells assessed as increase of floating cells in total cell population at 64 uM after 24 hrs. It counts as functional. The essentials: as §2
Assay [21] concerns HCT-116. The assay is described as follows: Antiproliferative activity against human HCT116 cells assessed as increase of floating cells in total cell population at 27 uM after 24 hrs. It is filed as functional. The essentials:
as §2

Assay [22] relates to HCT-116. As to the kind of experiment: Cell cycle arrest in human HCT116 cells assessed as accumulation at S phase at 27 uM after 48 hrs. It counts as functional. The method, boiled down: as §1
Assay [23] concerns HCT-116. As to the kind of experiment: Cell cycle arrest in human HCT116 cells assessed as accumulation at G0/G1 phase at 27 uM after 24 hrs. It is filed as functional. The essentials:
as §4

Assay [24] deals with HCT-116. As to the kind of experiment: Cell cycle arrest in human HCT116 cells assessed as accumulation at G2/M phase at 27 uM after 24 hrs. It counts as functional. The essentials:
as §1

Assay [25] concerns HCT-116. The assay is described as follows: Induction of apoptosis in human HCT116 cells at 27 uM after 24 hrs. It counts as functional. The method, boiled down:
as §3

Assay [26] concerns HeLa. As to the kind of experiment: Cell cycle arrest in human HeLa cells assessed as accumulation at G0/G1 phase at 64 uM after 24 hrs. It counts as functional. The essentials: as §1
For assay [27], the system named is HCT-116. The assay is described as follows: Induction of apoptosis in human HCT116 cells at 27 uM after 48 hrs. It counts as functional. The essentials:
as §3

Assay [28] relates to HeLa. The assay is described as follows: Cell cycle arrest in human HeLa cells assessed as accumulation at G2/M phase at 64 uM after 48 hrs. It counts as functional. The method, boiled down:
as §1

The subject of assay [29] is HCT-116. The assay is described as follows: Cell cycle arrest in human HCT116 cells assessed as accumulation at G2/M phase at 27 uM after 48 hrs. It counts as functional. The method, boiled down:
as §1

The test system of assay [30] is HCT-116. As to the kind of experiment: Antiproliferative activity against human HCT116 cells assessed as increase of floating cells in total cell population at 27 uM after 48 hrs. It is filed as functional. The essentials:
as §2

The test system of assay [31] is HeLa. The assay is described as follows: Cell cycle arrest in human HeLa cells assessed as accumulation at S phase at 64 uM after 24 hrs. It counts as functional. The essentials:
as §1

`Nc1ccc2cc3ccc(N)cc3nc2c1` came in with a K in assay [1] of 7.95 ×10⁵ /M.

By IC50 is commonly meant the concentration that inhibits the measured activity by half. In [2], `COc1cc([C@@H]2c3cc4c(cc3[C@@H](O[C@@H]3O[C@@H]5CO[C@@H](C)O[C@H]5[C@H](O)[C@H]3O)[C@H]3COC(=O)[C@H]23)OCO4)cc(OC)c1O` [ETOPOSIDE] gave an IC50 of 2.9 µM.

Take `CCNC(=O)Nc1ccc2cc3ccc(NC(=O)NCC)cc3nc2c1.Cl`: the Activity in assay [3] was 34.06%; in [4], 12.75%; in [5], 75.37%; in assay [6], 93.61%; in [7], 0.89%; in assay [9], 53.7%. Also, the Activity in assay [10] was 4.63%; in assay [11] it was 19.5%; in [14], 1.33%; in assay [15], 79.4%; in assay [16], 95.15%; in assay [17], 71.26%. For the same compound, the Activity is 3.58% in assay [20]; 6.2% in assay [21]; 31.45% in assay [22]; 47.44% in [23]; 18.5% in [24]; 3.22% in [25]. Moreover, the Activity in assay [26] was 63.51%; in [27], 3.44%; in [28] it was 9.23%; in assay [29] it was 14.85%; in assay [30], 5.68%; in assay [31] it was 23.73%. For the same compound, the result in assay [8] and in [13] was Active. The IC50 in [12] was 27.6 µM; in assay [2], 63.9 µM; in assay [18] it was 60 µM; in assay [19] it was 34.7 µM. The compound also yielded a K in assay [1] of 4.2 ×10⁵ /M.
